Assay results as given in ChEMBL document CHEMBL2417547 (J Med Chem, 2013).

Columns and labels:
[1] = Half life in rat plasma at 1 uM by LC-MS/MS analysis; type: ADME, cell-free
How it was run: (§1)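 Compound at 1 μM in pooled heparinized plasma of the stated species, 37 °C, sampled at 0, 10, 30, 60 and 150 min. Proteins precipitated with 5 volumes of cold acetonitrile containing internal standard. Remaining compound quantified by LC-MS/MS to give half-life.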

[2] = Half life in human liver S9 fraction at 1 uM by LC-MS/MS analysis; type: ADME, subcellular
How it was run: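 Pooled human liver S9 fraction, 1 mg/mL, with 2 mM NADPH regenerating system, 1 mM UDPGA and 0.1 mM PAPS (phase I and II). Compound at 1 μM, 37 °C, sampled at 0, 5, 15 and 60 min. Stopped with cold acetonitrile containing internal standard. Remaining compound measured by LC-MS/MS and used to derive t1/2. Mean of more than three repeats.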

[3] = target: T1, Cytochrome P450 11B1, mitochondrial (Homo sapiens, UniProt P15538); assay: Inhibition of human CYP11B1 expressed in hamster V79MZh cells using [1,2-3H]-11-deoxycorticosterone as substrate; type: cell-based
T1 sequence (P15538 whole entry): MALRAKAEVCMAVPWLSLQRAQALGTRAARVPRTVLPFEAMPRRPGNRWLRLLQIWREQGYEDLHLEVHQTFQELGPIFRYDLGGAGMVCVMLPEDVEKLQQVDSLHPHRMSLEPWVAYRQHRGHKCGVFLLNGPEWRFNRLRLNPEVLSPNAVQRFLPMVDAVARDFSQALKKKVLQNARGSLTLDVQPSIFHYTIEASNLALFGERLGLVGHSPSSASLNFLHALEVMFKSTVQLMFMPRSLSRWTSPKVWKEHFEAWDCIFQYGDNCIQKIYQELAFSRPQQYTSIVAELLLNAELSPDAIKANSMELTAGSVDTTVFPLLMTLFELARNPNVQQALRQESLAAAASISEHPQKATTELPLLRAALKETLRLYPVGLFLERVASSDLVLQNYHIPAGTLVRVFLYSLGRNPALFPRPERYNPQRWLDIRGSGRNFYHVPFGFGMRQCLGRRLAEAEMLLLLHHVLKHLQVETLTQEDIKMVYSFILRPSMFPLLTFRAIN
How it was run: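 V79MZh hamster fibroblasts expressing human CYP11B1 or CYP11B2 were incubated with [1,2-3H]-11-deoxycorticosterone (100 nM) plus inhibitor at a range of concentrations. The selectivity factor is IC50(CYP11B2)/IC50(CYP11B1).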

[4] = Cytotoxicity against HEK293 cells after 24 hrs; type: cell-based; conditions: human, read-out: LC50
How it was run: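 HEK 293 cells seeded at 2 × 10⁵ cells per well; compounds added 24 h after seeding at 1% final DMSO. Living cell mass determined after 24 h incubation; LC₅₀ calculated. Doxorubicin positive control, rifampicin negative control. Mean of more than three repeats.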

Cytochrome P450 3A4 = Cytochrome P450 3A4 (Homo sapiens, UniProt P08684); assay: Inhibition of CYP3A4 (unknown origin) using 7-benzyloxy trifluoromethylcoumarin as substrate; type: ADME
Sequence of Cytochrome P450 3A4 (P08684 whole entry): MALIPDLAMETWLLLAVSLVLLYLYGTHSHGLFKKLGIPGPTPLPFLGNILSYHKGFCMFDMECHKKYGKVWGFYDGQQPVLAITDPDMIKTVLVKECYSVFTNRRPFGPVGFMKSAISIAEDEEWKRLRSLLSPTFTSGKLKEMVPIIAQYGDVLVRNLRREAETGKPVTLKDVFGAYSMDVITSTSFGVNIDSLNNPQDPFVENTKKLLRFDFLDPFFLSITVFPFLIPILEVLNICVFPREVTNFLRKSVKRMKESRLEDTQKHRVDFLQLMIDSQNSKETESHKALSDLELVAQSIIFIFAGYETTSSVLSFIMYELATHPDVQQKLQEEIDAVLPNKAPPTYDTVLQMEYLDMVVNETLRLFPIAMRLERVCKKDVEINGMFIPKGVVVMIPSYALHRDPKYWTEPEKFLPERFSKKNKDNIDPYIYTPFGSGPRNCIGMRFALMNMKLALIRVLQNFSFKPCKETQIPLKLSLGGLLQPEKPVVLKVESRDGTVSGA
How it was run: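 Commercial CYP3A4/BFC inhibitor screening kit with 7-benzyloxy-trifluoromethylcoumarin as substrate at 50 μM, run per the kit instructions. IC50 determined.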

Homo sapiens = species on record: Homo sapiens; assay: Selectivity factor, ratio of IC50 for human CYP11B2 to IC50 for human CYP11B1
How it was run: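 V79MZh hamster fibroblasts expressing human CYP11B1 or CYP11B2 were incubated with [1,2-3H]-11-deoxycorticosterone (100 nM) plus inhibitor at a range of concentrations. […] The selectivity factor is IC50(CYP11B2)/IC50(CYP11B1).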

[5] = Half life in human plasma at 1 uM by LC-MS/MS analysis; type: ADME, cell-free; how it was run: as §1
CYP17 = target: T2, CYP17 (Homo sapiens, UniProt P05093); assay: Inhibition of human CYP17 expressed in Escherichia coli co-expressing rat NADPH-P450 reductase using progesterone as substrate at 2 uM relative to control; conditions: probe progesterone
T2 sequence (P05093 whole entry): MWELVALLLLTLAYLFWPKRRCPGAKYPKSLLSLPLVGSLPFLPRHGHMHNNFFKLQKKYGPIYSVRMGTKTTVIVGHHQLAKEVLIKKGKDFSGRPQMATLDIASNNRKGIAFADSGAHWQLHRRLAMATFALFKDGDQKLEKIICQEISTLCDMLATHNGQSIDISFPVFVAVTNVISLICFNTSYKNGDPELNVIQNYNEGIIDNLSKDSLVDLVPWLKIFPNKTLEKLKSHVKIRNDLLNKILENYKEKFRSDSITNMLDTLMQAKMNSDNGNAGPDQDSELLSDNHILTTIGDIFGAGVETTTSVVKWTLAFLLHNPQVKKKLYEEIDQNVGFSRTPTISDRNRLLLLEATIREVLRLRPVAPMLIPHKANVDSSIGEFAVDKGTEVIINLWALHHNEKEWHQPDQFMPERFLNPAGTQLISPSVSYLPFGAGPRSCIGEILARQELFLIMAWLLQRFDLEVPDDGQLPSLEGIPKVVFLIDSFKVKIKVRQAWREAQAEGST
How it was run: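 Human CYP17 expressed in E. coli, co-expressing rat NADPH-P450 reductase. Progesterone substrate at 25 μM with NADPH cofactor. Test compound at 2 μM. Percent inhibition is the mean of at least three experiments (deviations <25%); values ≤5% are treated as not significant.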

**Q.** Which results are given for Cc1cncc(Cc2ccc(-c3ccccc3)nc2)c1?
**A.** half-life at 1 µM [1]: > 2.5 h; half-life at 1 µM [2]: > 2.5 h; IC50 [3]: 0.002 µM; CC50 at 24 h [4]: 61.4 µM; IC50 (Cytochrome P450 3A4): 1.1 µM; Ratio IC50 (Homo sapiens): 15.1; half-life at 1 µM [5]: > 2.5 h; inhibition at 2 µM (CYP17): 5%
